Measurements: ChEMBL document CHEMBL1156564, “2-Phenoxy-indan-1-one derivatives as acetylcholinesterase inhibitors: a study on the importance of modifications at the side chain on the activity” (Bioorg Med Chem, 2008)
Calls of active or inactive are those of the source. No cut-off for these calls is given here.

How the values were obtained:
Acetylcholinesterase = target: T1, Acetylcholinesterase (Rattus norvegicus, UniProt P37136); test: Inhibition of AchE in rat cortex by Ellman's method
T1 sequence (P37136 whole entry): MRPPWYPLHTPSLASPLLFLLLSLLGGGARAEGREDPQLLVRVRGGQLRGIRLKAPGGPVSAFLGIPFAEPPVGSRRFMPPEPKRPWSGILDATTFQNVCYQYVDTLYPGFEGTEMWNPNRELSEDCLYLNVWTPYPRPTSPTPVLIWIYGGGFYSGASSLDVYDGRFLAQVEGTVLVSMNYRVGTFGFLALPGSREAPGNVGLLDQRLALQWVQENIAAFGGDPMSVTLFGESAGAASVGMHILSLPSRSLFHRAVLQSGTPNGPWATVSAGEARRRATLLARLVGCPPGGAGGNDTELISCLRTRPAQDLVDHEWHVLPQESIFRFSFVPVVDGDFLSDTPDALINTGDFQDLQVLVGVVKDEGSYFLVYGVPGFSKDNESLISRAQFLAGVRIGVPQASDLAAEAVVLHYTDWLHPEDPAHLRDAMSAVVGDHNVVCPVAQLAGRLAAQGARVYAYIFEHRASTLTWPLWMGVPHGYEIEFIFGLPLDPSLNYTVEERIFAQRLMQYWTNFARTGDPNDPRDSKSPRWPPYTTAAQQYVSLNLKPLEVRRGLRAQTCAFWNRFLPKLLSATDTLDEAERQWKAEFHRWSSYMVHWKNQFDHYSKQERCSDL

Butyrylcholinesterase = Butyrylcholinesterase (Rattus norvegicus, UniProt Q9JKC1); test: Inhibition of BuchE in rat serum by Ellman's method; assay type: cell-free
Method in brief: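 Modified Ellman assay with rat serum as BuChE source. Mixture of butyrylthiocholine iodide, sodium phosphate buffer pH 7.4, serum and tested compound at different concentrations, incubated 37 °C for 15 min.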

Rattus norvegicus = species on record: Rattus norvegicus; test: Selectivity ratio of IC50 for BuchE in rat serum to IC50 for AchE in rat cortex; assay type: cell-free
Method in brief: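 IC50 ratio from modified Ellman assays. BuChE from rat serum with butyrylthiocholine iodide. AChE from rat cortex homogenate, preincubated with isoOMPA (0.04 mmol/L) to block BuChE, with acetylthiocholine iodide. Each mixture held enzyme source, sodium phosphate buffer pH 7.4 and compound at different concentrations, incubated 37 °C for 15 min.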

PC-12 [1] = test: Neuroprotective activity in rat PC12 cells assessed as inhibition of H2O2-induced neurotoxicity at 0.1 uM after 2 hrs by MTT assay; assay type: functional, cell-based
Method in brief: (§1)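 Undifferentiated PC12 cells were seeded at 5000 cells/well and cultured at 37 °C under 5% CO2. They were left to attach for 1 day before […] was added. 2 h later the cells were exposed to H2O2. Viability was read by MTT (0.25 mg/mL final, 4 h), with formazan dissolved in DMSO and OD read at 570 nm.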

PC-12 [2] = test: Neuroprotective activity against rat PC12 cells assessed as inhibition of H2O2-induced neurotoxicity at 0.5 uM after 2 hrs by MTT assay; assay type: functional, cell-based; method in brief: as §1

Butyrylcholinesterase, sequence (Q9JKC1 whole entry): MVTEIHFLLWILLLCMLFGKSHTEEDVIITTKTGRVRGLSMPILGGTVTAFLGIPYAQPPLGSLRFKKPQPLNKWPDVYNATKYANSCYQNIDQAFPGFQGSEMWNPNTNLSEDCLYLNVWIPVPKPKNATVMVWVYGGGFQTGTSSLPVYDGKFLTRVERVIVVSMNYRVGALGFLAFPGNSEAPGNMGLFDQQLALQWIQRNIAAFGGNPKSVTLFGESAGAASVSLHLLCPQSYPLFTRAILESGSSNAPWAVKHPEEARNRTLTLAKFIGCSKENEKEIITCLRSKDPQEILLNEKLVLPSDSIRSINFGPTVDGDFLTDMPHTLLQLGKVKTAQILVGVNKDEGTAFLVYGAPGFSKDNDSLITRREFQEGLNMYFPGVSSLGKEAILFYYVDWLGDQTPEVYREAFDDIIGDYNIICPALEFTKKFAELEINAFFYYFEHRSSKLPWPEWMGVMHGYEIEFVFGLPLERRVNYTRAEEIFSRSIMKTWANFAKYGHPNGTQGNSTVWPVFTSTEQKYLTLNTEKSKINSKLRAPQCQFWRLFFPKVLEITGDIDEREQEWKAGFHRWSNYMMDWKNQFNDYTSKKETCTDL

Row | Structure (SMILES) | IC50 (Acetylcholinesterase) [nM] | IC50 (Butyrylcholinesterase) [nM] | Ratio IC50 (Rattus norvegicus) | Activity (PC-12 [1]) | Activity (PC-12 [2])
1 | CCN(CC)CCC(=O)c1ccc(OC2Cc3cc(OC)c(OC)cc3C2=O)cc1 (stereo not given) | 0.78 | 1520 | 1950 | Active | Active
2 | CCN(CC)CCC(=O)c1cccc(OC2Cc3cc(OC)c(OC)cc3C2=O)c1 (stereo not given) | 2370 | 1520 | 0.64 |  | 
3 | COc1cc2c(cc1OC)C(=O)C(Oc1cccc(C(=O)CCN3CCCC3)c1)C2 (stereo not given) | 832 | 11100 | 13.3 |  | 
4 | CCN(CC)CCc1ccc(OC2Cc3cc(OC)c(OC)cc3C2=O)cc1 (stereo not given) | 42.1 | 16600 | 394 |  | 
5 | CCN(CC)CCCc1ccc(OC2Cc3cc(OC)c(OC)cc3C2=O)cc1 (stereo not given) | 277 | 3990 | 14.4 |  | 
6 | COc1cc2c(cc1OC)C(=O)C(Oc1ccc(CCN3CCCC3)cc1)C2 (stereo not given) | 37.3 | 30400 | 816 |  | 
7 | CCN(C)CCCC(=O)c1ccc(OC2Cc3cc(OC)c(OC)cc3C2=O)cc1 (stereo not given) | 37.6 | 26900 | 715 |  | 
8 | COc1cc2c(cc1OC)C(=O)C(Oc1ccc(CCCCN3CCCC3)cc1)C2 (stereo not given) | 415 | 3220 | 7.76 |  | 
9 | COc1cc2c(cc1OC)C(=O)C(Oc1ccc(CCN3CCCCC3)cc1)C2 (stereo not given) | 50.2 | 5110 | 102 |  | 
10 | COc1cc2c(cc1OC)C(=O)C(Oc1cccc(CCN3CCCCC3)c1)C2 (stereo not given) | 1550 | 7000 | 4.52 |  | 
11 | COc1cc2c(cc1OC)C(=O)C(Oc1ccc(CCCN3CCCCC3)cc1)C2 (stereo not given) | 640 | 2790 | 4.36 |  | 
12 | COc1cc2c(cc1OC)C(=O)C(Oc1ccc(C(=O)CCN3CCCCC3)cc1)C2 (stereo not given) | 17.3 | 3240 | 187 |  | 
13 | CCN(CC)CCCC(=O)c1ccc(OC2Cc3cc(OC)c(OC)cc3C2=O)cc1 (stereo not given) | 40.6 | 37700 | 927 |  | 
14 | CCN(C)CCc1ccc(OC2Cc3cc(OC)c(OC)cc3C2=O)cc1 (stereo not given) | 51.6 | 22000 | 427 |  | 
15 | COc1cc2c(cc1OC)C(=O)C(Oc1ccc(C(=O)CN3CCCCC3)cc1)C2 (stereo not given) | 364 | 1660 | 4.57 |  | 
16 | CCN(CC)CC(=O)c1ccc(OC2Cc3cc(OC)c(OC)cc3C2=O)cc1 (stereo not given) | 280 | 2430 | 8.7 |  | 
17 | COc1cc2c(cc1OC)C(=O)C(Oc1ccc(C(=O)CN3CCCC3)cc1)C2 (stereo not given) | 240 | 1720 | 7.2 |  | 
18 | CCN(CC)CCCCc1ccc(OC2Cc3cc(OC)c(OC)cc3C2=O)cc1 (stereo not given) | 481 | 3260 | 6.77 |  | 
19 | COc1cc2c(cc1OC)C(=O)C(Oc1ccc(C(=O)CCCN3CCCC3)cc1)C2 (stereo not given) | 62 | 2930 | 47.2 |  | 
20 | CCN(C)CCc1cccc(OC2Cc3cc(OC)c(OC)cc3C2=O)c1 (stereo not given) | 710 | 8650 | 12.2 |  | 
21 | COc1cc2c(cc1OC)C(=O)C(Oc1ccc(C(=O)CCCN3CCCCC3)cc1)C2 (stereo not given) | 529 | 8970 | 17 |  | 
22 | COc1cc2c(cc1OC)C(=O)C(Oc1cccc(CCN3CCCC3)c1)C2 (stereo not given) | 1770 | 15400 | 8.69 |  | 
23 | COc1cc2c(cc1OC)C(=O)C(Oc1ccc(C(=O)CCN3CCCC3)cc1)C2 (stereo not given) | 4.16 | 6040 | 1450 |  | 
24 | CCN(CC)CCc1cccc(OC2Cc3cc(OC)c(OC)cc3C2=O)c1 (stereo not given) | 2090 | 11100 | 5.31 |  | 
25 | CCN(C)CC(=O)c1ccc(OC2Cc3cc(OC)c(OC)cc3C2=O)cc1 (stereo not given) | 31.6 | 588 | 18.6 |  | 
26 | COc1cc2c(cc1OC)C(=O)C(Oc1ccc(CCCN3CCCC3)cc1)C2 (stereo not given) | 209 | 2340 | 11.2 |  | 
27 | CCN(C)CCC(=O)c1ccc(OC2Cc3cc(OC)c(OC)cc3C2=O)cc1 (stereo not given) | 1.85 | 4510 | 2440 |  | 
28 | COc1cc2c(cc1OC)C(=O)C(CC1CCN(Cc3ccccc3)CC1)C2 (stereo not given) |  |  |  | Active | Active
